Reference: ChEMBL document CHEMBL1132636, “Phthalein derivatives as a new tool for selectivity in thymidylate synthase inhibition” (J Med Chem, 1999)
≈ marks a conversion by molar mass, not a printed value.

Tests used:
MT4 = assay: In vitro cytotoxicity against mock infected MT-4 cells.; assay type: functional; conditions: Homo sapiens
Summary of the method: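 Uninfected MT-4 cells, 1 × 10⁴ per well in RPMI with 10% FCS, with serial compound dilutions from a DMSO stock. Incubated 4 days at 37 °C, run in parallel with the anti-HIV assay. Viable cells counted by MTT; reported as CC50.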

Streptococcus [1] = assay: In vitro minimum concentration for germicidal effect on Streptococcus.; assay type: functional
Staphylococcus aureus [2] = assay: In vitro evaluation for minimum germicidal effect on Staphylococcus aureus was determined; assay type: functional
Cryptococcus neoformans = assay: In vitro inhibition of Cryptococcus neoformans growth.; assay type: functional
Summary of the method: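 Cr. neoformans in Sabouraud dextrose broth pH 5.7, 10³ blastospores or CFU/tube, serial compound dilutions, 37 °C, read after 5 days. MIC is the lowest concentration with no macroscopic growth. MGC is taken by subculturing negative tubes onto drug-free Sabouraud agar.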

Staphylococcus aureus [3] = assay: In vitro inhibition of Staphylococcus aureus growth.; assay type: functional
Summary of the method: (§1)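 Bacterial clinical isolates (S. aureus, group D Streptococcus) grown in nutrient broth pH 7.2, inoculum 10³ cells/tube, with serial dilutions of compound from a DMSO stock.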

[4] = target: Thymidylate synthase (Homo sapiens) (UniProt P04818)
Streptococcus [5] = assay: In vitro inhibition of Streptococcus growth.; assay type: functional; summary of the method: as §1
[6] = system: thymidylate synthase (Lactobacillus casei)
[7] = system: thymidylate synthase (Pneumocystis carinii)
[8] = system: thymidylate synthase (Cryptococcus neoformans)
[9] = Ratio of cytotoxic concentration to that of minimum inhibitory concentration against Streptococcus (CC50/MIC50).; assay type: functional
[10] = target: T1, Thymidylate synthase (Lactobacillus casei) (UniProt P00469); assay: Compound was evaluated for the percentage inhibition against Lactobacillus casei Thymidylate synthase (LcTS) at 27 uM; conditions: Lacticaseibacillus casei
T1 sequence (whole entry): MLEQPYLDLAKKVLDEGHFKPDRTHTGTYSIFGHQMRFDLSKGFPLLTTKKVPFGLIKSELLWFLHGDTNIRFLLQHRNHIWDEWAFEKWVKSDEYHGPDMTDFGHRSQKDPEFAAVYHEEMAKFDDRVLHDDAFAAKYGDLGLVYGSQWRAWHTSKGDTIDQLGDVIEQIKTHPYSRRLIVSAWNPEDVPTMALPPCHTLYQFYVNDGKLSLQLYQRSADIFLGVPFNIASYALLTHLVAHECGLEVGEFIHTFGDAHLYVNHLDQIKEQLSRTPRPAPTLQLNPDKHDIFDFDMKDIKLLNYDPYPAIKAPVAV
Summary of the method: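 Single concentration 27 µM, initial TS rates measured with and without inhibitor; IF = Vii/Vi. Purified L. casei TS, TES 50 mM pH 7.4 buffer with MgCl2, formaldehyde, EDTA, 2-mercaptoethanol; dUMP 120 µM, folate 60 µM, 20 °C. Read-out is absorbance rise at 340 nm. At least three determinations, each within 10% of the mean.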

[11] = target: T1, Thymidylate synthase (Lactobacillus casei); conditions: Lacticaseibacillus casei

Sequence of Thymidylate synthase (Homo sapiens) (P04818 2-313 limits assumed): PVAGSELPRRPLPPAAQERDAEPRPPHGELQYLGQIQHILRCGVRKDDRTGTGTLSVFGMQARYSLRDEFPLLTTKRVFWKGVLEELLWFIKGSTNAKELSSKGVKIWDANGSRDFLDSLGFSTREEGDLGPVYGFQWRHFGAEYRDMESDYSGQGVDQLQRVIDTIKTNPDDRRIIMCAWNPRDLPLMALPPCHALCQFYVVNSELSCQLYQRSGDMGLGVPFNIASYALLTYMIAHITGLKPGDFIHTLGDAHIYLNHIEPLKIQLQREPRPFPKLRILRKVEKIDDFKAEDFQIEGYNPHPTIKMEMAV

## O=C1OC(c2ccc(O)cc2)(c2ccc(O)cc2)c2cccc3cccc1c23
MT4
  CC50: 41 µM
Streptococcus [1]
  MGC: 34 µM
Staphylococcus aureus [2]
  MGC: 41 µM
Cryptococcus neoformans
  MIC: > 41 µM
Staphylococcus aureus [3]
  MIC: 34 µM (≈ 12.5 µg/mL)
[4]
  IF: 0.272
Streptococcus [5]
  MIC: 17 µM (≈ 6.26 µg/mL)

## O=C1OC(c2ccc(O)cc2)(c2ccc(O)cc2)c2ccc3c4c(ccc1c24)CC3
[6]
  IF: 0.409
MT4
  CC50: 53 µM
[7]
  IF: 0.344
Streptococcus [1]
  MGC: 32 µM
Staphylococcus aureus [2]
  MGC: 32 µM
Cryptococcus neoformans
  MIC: > 53 µM
Staphylococcus aureus [3]
  MIC: 16 µM (≈ 6.31 µg/mL)
[4]
  IF: 0.475
[8]
  IF: 0.344
Streptococcus [5]
  MIC: 16 µM (≈ 6.31 µg/mL)
[9]
  SI: 3.3

## O=C1OC(c2ccc(O)cc2)(c2ccc(O)cc2)c2ccc(Br)c3cccc1c23.O=C1OC(c2ccc(O)cc2)(c2ccc(O)cc2)c2cccc3c(Br)ccc1c23
[6]
  IF: 0.112
MT4
  CC50: 76 µM
[7]
  IF: 0.536
Streptococcus [1]
  MGC: 28 µM
Staphylococcus aureus [2]
  MGC: 28 µM
Cryptococcus neoformans
  MIC: 37.5 µM
Staphylococcus aureus [3]
  MIC: 7 µM
[4]
  IF: 0.453
[8]
  IF: 0.243
Streptococcus [5]
  MIC: 7 µM
[9]
  SI: 10.8

## O=C1OC(O)(c2ccccc2O)c2cccc3cccc1c23 (stereo not drawn)
[6]
  IF: 0.781
MT4
  CC50: 263 µM
[7]
  IF: 0.151
Streptococcus [1]
  MGC: 263 µM
Cryptococcus neoformans
  MIC: 18.7 µM (≈ 5.47 µg/mL)
Staphylococcus aureus [3]
  MIC: > 263 µM
[4]
  IF: 0.957
[8]
  IF: 0.576
Streptococcus [5]
  MIC: 171 µM (≈ 50 µg/mL)
[9]
  SI: 1.5

## O=C1OC(c2ccc(O)c(Cl)c2)(c2ccc(O)c(Cl)c2)c2ccccc21
[6]
  IF: 0.47
MT4
  CC50: 77 µM
[7]
  IF: 0.725
Streptococcus [1]
  MGC: 32 µM
Staphylococcus aureus [2]
  MGC: 64 µM
Cryptococcus neoformans
  MIC: > 77 µM
Staphylococcus aureus [3]
  MIC: 32 µM (≈ 12.4 µg/mL)
[4]
  IF: 0.67
[8]
  IF: 0.704
Streptococcus [5]
  MIC: 32 µM (≈ 12.4 µg/mL)
[9]
  SI: 2.4

## COc1ccc(C2(c3ccc(OC)cc3)OC(=O)c3cccc4cccc2c34)cc1
[6]
  IF: 0.624
MT4
  CC50: 21 µM
[7]
  IF: 0.749
[10]
  inhibition: 47%
Cryptococcus neoformans
  MIC: > 21 µM
Staphylococcus aureus [3]
  MIC: > 21 µM
[4]
  IF: 1
[8]
  IF: 0.836
Streptococcus [5]
  MIC: > 21 µM

## Cc1ccc(C(C)C)c(O)c1C1(O)OC(=O)c2cccc3cccc1c23 (stereo not drawn)
MT4
  CC50: 89 µM
Streptococcus [1]
  MGC: >89 µM
Cryptococcus neoformans
  MIC: > 89 µM
Staphylococcus aureus [3]
  MIC: > 89 µM
[4]
  IF: 1
Streptococcus [5]
  MIC: 72 µM (≈ 25.1 µg/mL)

## O=C1OC(c2ccc(O)cc2)(c2ccc(O)cc2)c2ccc([N+](=O)[O-])c3cccc1c23
MT4
  CC50: 41 µM
Staphylococcus aureus [2]
  MGC: 30 µM
Cryptococcus neoformans
  MIC: > 41 µM
Staphylococcus aureus [3]
  MIC: 15 µM (≈ 6.2 µg/mL)
[4]
  IF: 0.424
Streptococcus [5]
  MIC: > 41 µM

## O=C1OC(c2ccc(O)c(Cl)c2)(c2ccc(O)c(Cl)c2)c2ccc(Br)c3cccc1c23.O=C1OC(c2ccc(O)c(Cl)c2)(c2ccc(O)c(Cl)c2)c2cccc3c(Br)ccc1c23
[6]
  IF: 0.36
MT4
  CC50: 154 µM
Streptococcus [1]
  MGC: 3.1 µM
Staphylococcus aureus [2]
  MGC: 12.5 µM
Cryptococcus neoformans
  MIC: > 200 µM
Staphylococcus aureus [3]
  MIC: 3.1 µM
[4]
  IF: 1
Streptococcus [5]
  MIC: 3.1 µM
[9]
  SI: 49.6

## O=C1OC(c2ccc(O)c(F)c2)(c2ccc(O)c(F)c2)c2cc3ccccc3cc21
[6]
  IF: 0.298
MT4
  CC50: 94 µM
[7]
  IF: 0.582
Streptococcus [1]
  MGC: 15 µM
Staphylococcus aureus [2]
  MGC: 30 µM
Cryptococcus neoformans
  MIC: > 94 µM
Staphylococcus aureus [3]
  MIC: 15 µM (≈ 6.07 µg/mL)
[4]
  IF: 0.521
[8]
  IF: 0.507
Streptococcus [5]
  MIC: 15 µM (≈ 6.07 µg/mL)
[9]
  SI: 6.2

## O=C1OC(O)(c2ccc(O)c(Cl)c2)c2ccc([N+](=O)[O-])c3cccc1c23 (stereo not drawn)
[6]
  IF: 0.086
MT4
  CC50: 66 µM
[7]
  IF: 0.418
Streptococcus [1]
  MGC: 8 µM
Staphylococcus aureus [2]
  MGC: 17 µM
Cryptococcus neoformans
  MIC: > 66 µM
Staphylococcus aureus [3]
  MIC: 4 µM (≈ 1.49 µg/mL)
[4]
  IF: 1
[8]
  IF: < 0.04
Streptococcus [5]
  MIC: 8 µM (≈ 2.97 µg/mL)
[9]
  SI: 8.24

## O=C1OC(c2ccc(O)c(Cl)c2)(c2ccc(O)c(Cl)c2)c2cc3ccccc3cc21
[6]
  IF: 0.093
MT4
  CC50: 120 µM
Streptococcus [1]
  MGC: 6.2 µM
Staphylococcus aureus [2]
  MGC: 6.2 µM
Cryptococcus neoformans
  MIC: > 200 µM
Staphylococcus aureus [3]
  MIC: 3.1 µM (≈ 1.36 µg/mL)
[4]
  IF: 0.103
Streptococcus [5]
  MIC: 3.1 µM (≈ 1.36 µg/mL)
[9]
  SI: 39.6

## O=C1OC(c2ccc(O)cc2)(c2ccc(O)c3ccccc23)c2ccccc21 (stereo not drawn)
[6]
  IF: 0.529
MT4
  CC50: 54 µM
[7]
  IF: 0.498
Streptococcus [1]
  MGC: 34 µM
Staphylococcus aureus [2]
  MGC: 54 µM
Cryptococcus neoformans
  MIC: > 54 µM
Staphylococcus aureus [3]
  MIC: 17 µM (≈ 6.26 µg/mL)
[4]
  IF: 0.172
[8]
  IF: 0.389
Streptococcus [5]
  MIC: 8 µM (≈ 2.95 µg/mL)
[9]
  SI: 6.7

## O=C1OC(c2ccc(O)cc2)(c2ccc(O)cc2)c2ccc(Cl)c3cccc1c23.O=C1OC(c2ccc(O)cc2)(c2ccc(O)cc2)c2cccc3c(Cl)ccc1c23
MT4
  CC50: 69 µM
Streptococcus [1]
  MGC: 8 µM
Staphylococcus aureus [2]
  MGC: 16 µM
Cryptococcus neoformans
  MIC: > 69 µM
Staphylococcus aureus [3]
  MIC: 8 µM
[4]
  IF: 0.438
Streptococcus [5]
  MIC: 8 µM

## O=C1OC(c2ccc(O)c(Cl)c2)(c2ccc(O)c(Cl)c2)c2ccc(Cl)c3cccc1c23.O=C1OC(c2ccc(O)c(Cl)c2)(c2ccc(O)c(Cl)c2)c2cccc3c(Cl)ccc1c23
MT4
  CC50: 63 µM
Streptococcus [1]
  MGC: 1.6 µM
Staphylococcus aureus [2]
  MGC: 3 µM
Cryptococcus neoformans
  MIC: 9.37 µM
Staphylococcus aureus [3]
  MIC: 3 µM
[4]
  IF: 1
Streptococcus [5]
  MIC: 1.6 µM

## O=C1OC(c2ccc(O)cc2)(c2ccc(O)cc2)c2cc3ccccc3cc21
[6]
  IF: 0.247
MT4
  CC50: 79 µM
[7]
  IF: 0.459
Streptococcus [1]
  MGC: 34 µM
Staphylococcus aureus [2]
  MGC: 68 µM
Cryptococcus neoformans
  MIC: > 79 µM
Staphylococcus aureus [3]
  MIC: 17 µM (≈ 6.26 µg/mL)
[4]
  IF: 0.594
[8]
  IF: 0.215
Streptococcus [5]
  MIC: 34 µM (≈ 12.5 µg/mL)
[9]
  SI: 2.3

## O=C1OC(c2ccc(O)c(Cl)c2)(c2ccc(O)c(Cl)c2)c2cccc3cccc1c23
MT4
  CC50: 46 µM
Streptococcus [1]
  MGC: 3.5 µM
Staphylococcus aureus [2]
  MGC: 14 µM
Cryptococcus neoformans
  MIC: 9.37 µM (≈ 4.1 µg/mL)
Staphylococcus aureus [3]
  MIC: 7 µM (≈ 3.06 µg/mL)
[4]
  IF: 0.814
Streptococcus [5]
  MIC: 1.8 µM (≈ 0.787 µg/mL)

## O=C1OC(c2ccc(O)cc2)(c2ccc(O)cc2)c2ccccc21 [PHENOLPHTHALEIN]
MT4
  CC50: 58 µM
[11]
  IF: 0.444
Streptococcus [1]
  MGC: 58 µM
Cryptococcus neoformans
  MIC: > 58 µM
Staphylococcus aureus [3]
  MIC: > 58 µM
[4]
  IF: 0.182
Streptococcus [5]
  MIC: 38 µM (≈ 12.1 µg/mL)

## O=C1OC(c2ccc(O)c(F)c2)(c2ccc(O)c(F)c2)c2cccc3cccc1c23
MT4
  CC50: 117 µM
Streptococcus [1]
  MGC: 25 µM
Staphylococcus aureus [2]
  MGC: 50 µM
Cryptococcus neoformans
  MIC: > 200 µM
Staphylococcus aureus [3]
  MIC: 25 µM (≈ 10.1 µg/mL)
[4]
  IF: 1
Streptococcus [5]
  MIC: 25 µM (≈ 10.1 µg/mL)
